Molecules are shown by their SMILES. Activity calls are given as the source filed them. The rule behind the calls is not given here. Some results are limits rather than exact numbers.

The ED50 is the dose that gives a 50% effect, or the effect in half of the subjects.

The first assay has as its system Mus musculus. The assay can be described thus: Neuroleptic activity in mouse assessed as suppression of conditioned avoidance behavior by measuring mean correct responses level at 10 mg/kg, ip administered 4 hrs prior to electric shock challenge. In kind it is functional. Particulars: route intraperitoneal. Summed up:
(§1)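 After 20 s a solenoid pushed each mouse back onto the grid, leaving 5 s to return and avoid the next shock. Trained mice reaching 90–100% correct avoidance (3–5 per group) received 10 mg/kg ip. Twenty trials were run before dosing and at intervals after. Percent correct avoidance per animal was averaged per group.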
For `CN(C)CCCN1c2ccccc2Sc2ccc(Cl)cc21` [CHLORPROMAZINE], the Activity is 37%.

Turning to `O.O=C(O)/C=C/C(=O)O.O=C(c1ccc(F)cc1)C1CCN(CCCN2c3ccccc3Sc3ccccc32)CC1`, the Activity is 75%.

For a further assay, the system named is Mus musculus. The assay can be described thus: Neuroleptic activity in ip dosed ICR-DUB mouse assessed as survival administered 2 days prior to d-amphetamine challenge measured after 24 hrs.
Details: not given
In kind it is functional.
Turning to `CN(C)CCCN1c2ccccc2Sc2ccc(Cl)cc21` [CHLORPROMAZINE], the ED50 was above 32 mg/kg.

As to `O.O=C(O)/C=C/C(=O)O.O=C(c1ccc(F)cc1)C1CCN(CCCN2c3ccccc3Sc3ccccc32)CC1`, the ED50 amounted to 12.1 mg/kg.

A further assay has as its system Mus musculus. The assay is described as follows: Neuroleptic activity in ip dosed ICR-DUB mouse assessed as survival administered 4 hrs prior to d-amphetamine challenge measured after 24 hrs.
Details: not given
The format is functional.
For `O.O=C(O)/C=C/C(=O)O.O=C(c1ccc(F)cc1)C1CCN(CCCN2c3ccccc3Sc3ccccc32)CC1`, the ED50 was found to be 0.35 mg/kg.

A further assay has as its system Mus musculus. The assay can be described thus: Neuroleptic activity in mouse assessed as suppression of conditioned avoidance behavior by measuring mean correct responses level at 10 mg/kg, ip administered 2 days prior to electric shock challenge. In kind it is functional. Particulars: route intraperitoneal. In short, it runs like this: as §1
As to `CN(C)CCCN1c2ccccc2Sc2ccc(Cl)cc21` [CHLORPROMAZINE], the Activity is recorded as 95%.

`O.O=C(O)/C=C/C(=O)O.O=C(c1ccc(F)cc1)C1CCN(CCCN2c3ccccc3Sc3ccccc32)CC1`: the Activity worked out at 98%.

For the next assay, the system named is Mus musculus. The assay is described as follows: Neuroleptic activity in mouse assessed as suppression of conditioned avoidance behavior by measuring mean correct responses level at 10 mg/kg, ip administered 1 hr prior to electric shock challenge. In kind it is functional. Particulars: route intraperitoneal. Summed up: as §1
With `CN(C)CCCN1c2ccccc2Sc2ccc(Cl)cc21` [CHLORPROMAZINE], the Activity worked out at 42%.

Consider `O.O=C(O)/C=C/C(=O)O.O=C(c1ccc(F)cc1)C1CCN(CCCN2c3ccccc3Sc3ccccc32)CC1`, for which the Activity is 63%.

The test system of a further assay is Mus musculus. The assay can be described thus: Neuroleptic activity in ip dosed ICR-DUB mouse assessed as survival administered 16 hrs prior to d-amphetamine challenge measured after 24 hrs. In kind it is functional.
Details: not given
Turning to `CN(C)CCCN1c2ccccc2Sc2ccc(Cl)cc21` [CHLORPROMAZINE], the ED50 stood at 3.65 mg/kg.

Regarding `O.O=C(O)/C=C/C(=O)O.O=C(c1ccc(F)cc1)C1CCN(CCCN2c3ccccc3Sc3ccccc32)CC1`, the ED50 is 1.27 mg/kg.

The next assay deals with Mus musculus. The assay can be described thus: Neuroleptic activity in ip dosed ICR-DUB mouse assessed as survival administered 3 days prior to d-amphetamine challenge measured after 24 hrs.
Details: not given
In kind it is functional.
As for `CN(C)CCCN1c2ccccc2Sc2ccc(Cl)cc21` [CHLORPROMAZINE], the median effective dose (ED50) entry is “Active”.

For the compound `O.O=C(O)/C=C/C(=O)O.O=C(c1ccc(F)cc1)C1CCN(CCCN2c3ccccc3Sc3ccccc32)CC1`, the ED50 was above 50 mg/kg.

For a further assay, the system named is Mus musculus. The assay can be described thus: Neuroleptic activity in mouse assessed as suppression of conditioned avoidance behavior by measuring mean correct responses level at 10 mg/kg, ip administered 1 day prior to electric shock challenge. Particulars: route intraperitoneal. In kind it is functional. In short, it runs like this: as §1
For the compound `CN(C)CCCN1c2ccccc2Sc2ccc(Cl)cc21` [CHLORPROMAZINE], the Activity is given as 88%.

As to `O.O=C(O)/C=C/C(=O)O.O=C(c1ccc(F)cc1)C1CCN(CCCN2c3ccccc3Sc3ccccc32)CC1`, the Activity turned out to be 87%.

The subject of a further assay is Mus musculus. The assay can be described thus: Neuroleptic activity in mouse assessed as suppression of conditioned avoidance behavior by measuring mean correct responses level at 10 mg/kg, ip administered 8 hrs prior to electric shock challenge. In kind it is functional. Particulars: route intraperitoneal. Summed up:
as §1
With `CN(C)CCCN1c2ccccc2Sc2ccc(Cl)cc21` [CHLORPROMAZINE], the Activity is 72%.

Regarding `O.O=C(O)/C=C/C(=O)O.O=C(c1ccc(F)cc1)C1CCN(CCCN2c3ccccc3Sc3ccccc32)CC1`, the Activity is reported as 93%.

For a further assay, the system named is Mus musculus. The assay can be described thus: Neuroleptic activity in ip dosed ICR-DUB mouse assessed as survival administered 7 days prior to d-amphetamine challenge measured after 24 hrs.
Details: not given
The format is functional.
For `O.O=C(O)/C=C/C(=O)O.O=C(c1ccc(F)cc1)C1CCN(CCCN2c3ccccc3Sc3ccccc32)CC1`, the ED50 entry is “inactive”.

The next assay concerns Mus musculus. The assay is described as follows: Neuroleptic activity in mouse assessed as suppression of conditioned avoidance behavior by measuring mean correct responses level at 10 mg/kg, ip administered immediately prior to electric shock challenge. In kind it is functional. As to conditions: route intraperitoneal. Summed up: as §1
With `CN(C)CCCN1c2ccccc2Sc2ccc(Cl)cc21` [CHLORPROMAZINE], the Activity was 96%.

For the compound `O.O=C(O)/C=C/C(=O)O.O=C(c1ccc(F)cc1)C1CCN(CCCN2c3ccccc3Sc3ccccc32)CC1`, the Activity is 97%.

In another assay the test system is Mus musculus. The assay is described as follows: Neuroleptic activity in ip dosed ICR-DUB mouse assessed as survival administered 1 hr prior to d-amphetamine challenge measured after 24 hrs. The format is functional.
Details: not given
Take `CN(C)CCCN1c2ccccc2Sc2ccc(Cl)cc21` [CHLORPROMAZINE]: the ED50 is 0.28 mg/kg.

Turning to `O.O=C(O)/C=C/C(=O)O.O=C(c1ccc(F)cc1)C1CCN(CCCN2c3ccccc3Sc3ccccc32)CC1`, the median effective dose (ED50) came to 0.94 mg/kg.

For the next assay, the system named is Mus musculus. The assay is described as follows: Neuroleptic activity in mouse assessed as suppression of conditioned avoidance behavior by measuring mean correct responses level at 10 mg/kg, ip administered 2 hrs prior to electric shock challenge. In kind it is functional. Particulars: route intraperitoneal. Summed up: as §1
Take `CN(C)CCCN1c2ccccc2Sc2ccc(Cl)cc21` [CHLORPROMAZINE]: the Activity is on record as 28%.

Take `O.O=C(O)/C=C/C(=O)O.O=C(c1ccc(F)cc1)C1CCN(CCCN2c3ccccc3Sc3ccccc32)CC1`: the Activity is given as 70%.
